Test results taken from ChEMBL document CHEMBL1148356, “Synthesis and biological evaluation of 3-heterocyclyl-7,8,9,10-tetrahydro-(7,10-ethano)-1,2,4-triazolo[3,4-a]phthalazines and analogues as subtype-selective inverse agonists for the GABA(A)alpha5 benzodiazepine binding site” (J Med Chem, 2004).

Tests used:
[1] = target: T1, GABA-A receptor; alpha-1/beta-3/gamma-2 (Homo sapiens) (UniProt P14867+P18507+P28472); assay: Percent change in electrophysiological response in Xenopus oocytes expressing Alpha1-beta3-gamma2 GABA-A receptor; format: functional, cell-based; settings: Oocyte
Outline: (§1)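 Two-electrode voltage clamp on Xenopus oocytes injected with human GABA-A subunit cDNAs, 24-72 h expression, perfused with modified Barth's medium at pH 7.5, clamped between -40 and -70 mV. The GABA EC20 was titrated against a 3 mM GABA maximum. […] Result is % change of control current, mean ± SE of ≥4 oocytes.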

[2] = target: T2, GABA-A receptor; alpha-1/beta-3/gamma-2 (Homo sapiens, UniProt P14867+P18507+P28472); assay: Binding affinity towards human alpha-1-beta-3-gamma-2 GABA-A receptor using [3H]Ro-151788 expressed in L(tk-) cells; format: cell-based
T2 sequence (P14867 whole entry): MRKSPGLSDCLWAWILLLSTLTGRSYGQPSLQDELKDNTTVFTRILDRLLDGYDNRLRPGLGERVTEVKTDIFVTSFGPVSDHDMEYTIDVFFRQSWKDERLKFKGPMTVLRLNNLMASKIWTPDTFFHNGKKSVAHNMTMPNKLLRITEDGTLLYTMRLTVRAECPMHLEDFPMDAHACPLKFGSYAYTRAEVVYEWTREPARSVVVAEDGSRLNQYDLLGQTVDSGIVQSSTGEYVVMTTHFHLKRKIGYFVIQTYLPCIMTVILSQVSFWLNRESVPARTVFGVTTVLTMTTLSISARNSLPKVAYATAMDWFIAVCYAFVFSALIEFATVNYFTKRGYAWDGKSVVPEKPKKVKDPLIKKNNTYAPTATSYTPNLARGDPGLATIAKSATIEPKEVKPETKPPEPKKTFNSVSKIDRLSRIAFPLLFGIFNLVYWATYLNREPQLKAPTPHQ
T2 sequence (P18507 whole entry): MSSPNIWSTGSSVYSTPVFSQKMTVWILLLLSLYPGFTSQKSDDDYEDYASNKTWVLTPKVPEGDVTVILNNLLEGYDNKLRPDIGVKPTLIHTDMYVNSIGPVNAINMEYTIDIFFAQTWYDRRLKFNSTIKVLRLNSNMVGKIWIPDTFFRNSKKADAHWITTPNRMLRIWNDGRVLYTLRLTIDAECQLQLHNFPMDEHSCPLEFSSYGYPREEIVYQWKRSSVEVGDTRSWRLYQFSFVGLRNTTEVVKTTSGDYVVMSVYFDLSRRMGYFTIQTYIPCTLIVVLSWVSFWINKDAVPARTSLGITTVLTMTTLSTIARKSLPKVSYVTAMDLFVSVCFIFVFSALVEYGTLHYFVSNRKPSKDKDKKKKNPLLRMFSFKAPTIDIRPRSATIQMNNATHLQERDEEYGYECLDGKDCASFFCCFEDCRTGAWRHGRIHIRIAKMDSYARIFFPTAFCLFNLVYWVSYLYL
T2 sequence (P28472 whole entry): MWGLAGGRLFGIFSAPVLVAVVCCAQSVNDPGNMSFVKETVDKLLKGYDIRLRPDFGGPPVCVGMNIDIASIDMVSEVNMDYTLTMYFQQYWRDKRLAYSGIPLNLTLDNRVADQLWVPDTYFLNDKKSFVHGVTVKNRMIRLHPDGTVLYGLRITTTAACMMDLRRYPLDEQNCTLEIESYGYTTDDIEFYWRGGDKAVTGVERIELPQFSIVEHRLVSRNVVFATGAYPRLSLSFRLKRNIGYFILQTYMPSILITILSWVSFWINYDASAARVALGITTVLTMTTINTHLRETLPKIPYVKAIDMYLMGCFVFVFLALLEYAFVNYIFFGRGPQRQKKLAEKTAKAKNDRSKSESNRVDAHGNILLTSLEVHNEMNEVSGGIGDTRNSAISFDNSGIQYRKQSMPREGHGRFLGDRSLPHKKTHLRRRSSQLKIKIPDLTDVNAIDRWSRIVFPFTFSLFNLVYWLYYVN

[3] = target: T3, GABA-A receptor; alpha-3/beta-3/gamma-2 (Homo sapiens, UniProt P18507+P28472+P34903); assay: Binding affinity towards human gamma-aminobutyric-acid A receptor alpha-3-beta-3-gamma-2 using [3H]Ro-151788 expressed in L(tk-) cells; format: cell-based
T3 sequence (P18507 whole entry): T2 sequence (P18507 whole entry)
T3 sequence (P28472 whole entry): T2 sequence (P28472 whole entry)
T3 sequence (P34903 whole entry): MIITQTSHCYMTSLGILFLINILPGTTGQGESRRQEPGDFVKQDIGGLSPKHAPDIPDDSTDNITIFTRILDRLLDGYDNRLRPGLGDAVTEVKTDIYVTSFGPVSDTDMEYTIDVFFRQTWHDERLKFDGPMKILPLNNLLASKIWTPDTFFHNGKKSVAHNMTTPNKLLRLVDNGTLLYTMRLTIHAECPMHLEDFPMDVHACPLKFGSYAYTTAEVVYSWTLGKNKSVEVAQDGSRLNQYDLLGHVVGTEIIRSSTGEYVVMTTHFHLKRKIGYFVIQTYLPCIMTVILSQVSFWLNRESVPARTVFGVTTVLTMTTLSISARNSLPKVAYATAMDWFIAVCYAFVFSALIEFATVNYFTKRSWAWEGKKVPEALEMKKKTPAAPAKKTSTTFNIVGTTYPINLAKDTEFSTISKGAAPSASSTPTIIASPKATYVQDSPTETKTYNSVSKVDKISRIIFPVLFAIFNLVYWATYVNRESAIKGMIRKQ

[4] = target: T4, GABA-A receptor; alpha-5/beta-3/gamma-2 (Homo sapiens) (UniProt P18507+P28472+P31644); assay: Percent change in electrophysiological response in Xenopus oocytes expressing Alpha-5-beta-3-gamma-2 GABA-A receptor; format: functional, cell-based; settings: Oocyte; outline: as §1
[5] = target: T5, GABA-A receptor; alpha-5/beta-3/gamma-2 (Homo sapiens, UniProt P18507+P28472+P31644); assay: Binding affinity towards human alpha-5-beta-3-gamma-2 GABA-A receptor using [3H]Ro-151788 expressed in L(tk-) cells; format: cell-based
T5 sequence (P18507 whole entry): T2 sequence (P18507 whole entry)
T5 sequence (P28472 whole entry): T2 sequence (P28472 whole entry)
T5 sequence (P31644 whole entry): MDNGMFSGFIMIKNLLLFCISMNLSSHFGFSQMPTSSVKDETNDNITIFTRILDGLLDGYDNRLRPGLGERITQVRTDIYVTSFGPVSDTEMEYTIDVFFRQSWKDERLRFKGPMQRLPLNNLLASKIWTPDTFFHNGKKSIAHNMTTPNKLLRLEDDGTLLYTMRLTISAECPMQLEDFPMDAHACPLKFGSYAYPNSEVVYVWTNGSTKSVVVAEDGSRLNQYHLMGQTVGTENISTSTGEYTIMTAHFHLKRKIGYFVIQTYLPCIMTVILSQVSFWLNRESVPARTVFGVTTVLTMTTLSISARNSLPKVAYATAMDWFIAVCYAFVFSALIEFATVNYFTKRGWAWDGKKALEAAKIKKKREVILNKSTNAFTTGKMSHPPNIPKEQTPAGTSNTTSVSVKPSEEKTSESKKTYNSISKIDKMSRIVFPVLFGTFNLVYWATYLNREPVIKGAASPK

[6] = target: T6, GABA-A receptor; alpha-2/beta-3/gamma-2 (Homo sapiens, UniProt P18507+P28472+P47869); assay: Binding affinity towards human gamma-aminobutyric-acid A receptor alpha-2-beta-3-gamma-2 using [3H]Ro-151788 expressed in L(tk-) cells; format: cell-based
T6 sequence (P18507 whole entry): T2 sequence (P18507 whole entry)
T6 sequence (P28472 whole entry): T2 sequence (P28472 whole entry)
T6 sequence (P47869 whole entry): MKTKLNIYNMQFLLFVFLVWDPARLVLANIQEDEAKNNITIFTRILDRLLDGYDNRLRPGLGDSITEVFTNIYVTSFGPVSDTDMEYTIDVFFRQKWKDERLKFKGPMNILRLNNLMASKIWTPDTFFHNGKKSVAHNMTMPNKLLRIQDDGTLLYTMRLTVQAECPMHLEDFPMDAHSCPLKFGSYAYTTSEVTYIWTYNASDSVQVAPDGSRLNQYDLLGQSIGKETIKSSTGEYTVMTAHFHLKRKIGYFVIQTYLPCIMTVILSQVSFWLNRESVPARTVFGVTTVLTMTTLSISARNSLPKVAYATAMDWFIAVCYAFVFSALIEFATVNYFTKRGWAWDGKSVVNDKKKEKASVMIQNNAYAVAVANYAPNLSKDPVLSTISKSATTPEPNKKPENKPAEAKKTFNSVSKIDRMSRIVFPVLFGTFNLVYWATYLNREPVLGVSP

[7] = target: T7, GABA-A receptor; alpha-3/beta-3/gamma-2 (Homo sapiens) (UniProt P18507+P28472+P34903); assay: Percent change in electrophysiological response in Xenopus oocytes expressing Alpha3-beta3-gamma2 GABA-A receptor; format: functional, cell-based; settings: Oocyte; outline: as §1
[8] = target: T8, GABA-A receptor; alpha-2/beta-3/gamma-2 (Homo sapiens) (UniProt P18507+P28472+P47869); assay: Percent change in electrophysiological response in Xenopus oocytes expressing Alpha2-beta3-gamma2 GABA-A receptor; format: functional, cell-based; settings: Oocyte; outline: as §1
[9] = Oral bioavailability in rat; format: ADME, organism-based; settings: in vivo
Outline: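 Male SD rats with jugular cannulas were fasted overnight and dosed either by tail-vein IV bolus or orally (n = 3 per route). Serial jugular blood samples were taken up to 8 h. Plasma was frozen at −20 °C, protein-precipitated with acetonitrile containing internal standard, and quantified by LC-MS/MS.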

[10] = target: T1, GABA-A receptor; alpha-1/beta-3/gamma-2 (Homo sapiens); assay: Percent maximum change in electrophysiological response in Xenopus oocytes expressing alpha-1-beta-3-gamma-2 GABA-A receptor; format: functional, cell-based; settings: Oocyte; outline: as §1
[11] = target: T7, GABA-A receptor; alpha-3/beta-3/gamma-2 (Homo sapiens); assay: Percent maximum change in electrophysiological response in Xenopus oocytes expressing alpha-3-beta-3-gamma-2 GABA-A receptor; format: functional, cell-based; settings: Oocyte; outline: as §1
[12] = target: T8, GABA-A receptor; alpha-2/beta-3/gamma-2 (Homo sapiens); assay: Percent maximum change in electrophysiological response in Xenopus oocytes expressing alpha-2-beta-3-gamma-2 GABA-A receptor; format: functional, cell-based; settings: Oocyte; outline: as §1
[13] = target: T4, GABA-A receptor; alpha-5/beta-3/gamma-2 (Homo sapiens); assay: Percent maximum change in electrophysiological response in Xenopus oocytes expressing alpha-5-beta-3-gamma-2 GABA-A receptor; format: functional, cell-based; settings: Oocyte; outline: as §1

Row | SMILES | Efficacy [1] [%] | Ki [2] [nM] | Ki [3] [nM] | Efficacy [4] [%] | Ki [5] [nM] | Ki [6] [nM] | Efficacy [7] [%] | Efficacy [8] [%] | bioavailability [9] [%] | Efficacy [10] [%] | Efficacy [11] [%] | Efficacy [12] [%] | Efficacy [13] [%]
1 | Cc1noc(-c2nnc3c4c(c(OCc5ccc(C)c(C)n5)nn23)C2CCC4CC2)n1 | 1 | 48.6 | 8.6 | -25 | 0.39 | 9.8 | -21 |  |  |  |  |  | 
2 | Cc1cccc(COc2nn3c(-c4cc(C)on4)nnc3c3ccccc23)n1 | 15 |  |  | -15 |  |  | 3 | 12 |  |  |  |  | 
3 | Cc1cccc(COc2nn3c(-c4cnccn4)nnc3c3c2C2CCC3CC2)n1 | 12 | 84 | 10.6 | -9 | 1.8 | 28.4 | 19 | 8 |  |  |  |  | 
4 | Cc1cc(-c2nnc3c4c(c(OCc5ccccn5)nn23)CCCC4)no1 | 0.4 | 4.2 | 1.6 | -23 |  | 3.5 | -15 | -6 |  |  |  |  | 
5 | Cc1noc(-c2nnc3c4c(c(OCc5ccccc5Br)nn23)C2CCC4CC2)n1 | -12 | 58.5 | 6.2 | -42 | 1 | 16.5 | 12 | -18 |  |  |  |  | 
6 | Cc1cccc(COc2nn3c(-c4cc(C)on4)nnc3c3c2C2CCC3CC2)n1 | 21 |  |  | -29 |  |  | -1 | 14 | 3 |  |  |  | 
7 | CCOC(=O)c1ncn2c1[C@@H]1CCCN1C(=O)c1cc(OC)ccc1-2 | -12 |  |  | -12 |  |  | -3 | -17 |  | -18 | -11 | -26 | -21
8 | Cc1ccc(-c2nc3ccc(C)cn3c2CC(=O)N(C)C)cc1 [ZOLPIDEM] | 133 |  | 609 |  | > 10000 | 255 | 142 | 187 |  |  |  |  | 
9 | Cc1cccc(COc2nn3c(-c4ccoc4)nnc3c3c2C2CCC3CC2)n1 | 27 |  |  | -24 |  |  | -4 | -5 |  |  |  |  | 
10 | Cc1cccc(COc2nn3c(-c4ccccc4)nnc3c3ccccc23)n1 | 0.7 | 1.9 | 0.33 | 11 | 1.3 | 1 | -8.3 | -3.8 |  |  |  |  | 
11 | Cc1cccc(COc2nn3c(-c4nc(C)no4)nnc3c3c2C2CCC3CC2)n1 | -15 | 75.7 | 11 | -35 | 1.4 |  | -21 | -10 | < 1 |  |  |  | 
12 | Cc1cccc(COc2nn3c(-c4ccccc4)nnc3c3c2C2CCC3CC2)n1 | 53 | 122 | 23.7 | 14 | 3 | 44.5 | 44 | 35 |  |  |  |  | 
